From ChEMBL document CHEMBL4411297, “Discovery, synthesis and anti-atherosclerotic activities of a novel selective sphingomyelin synthase 2 inhibitor” (Eur J Med Chem, 2019)
Calls of active or inactive are those of the source. The calls are words filed in the database; no cut-off is given here.

How the values were obtained:
[1] = Dose normalized AUC (0 to 8 hrs) in C57BL/6J mouse at 100 mg/kg/day, ig by HPLC-MS/MS analysis; assay type: ADME, organism-based; details: in vivo, po
In short: (§1)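 Male C57BL/6J mice, six to eight weeks old, about 20 g, fasted 12 h with free water. Given a single intragastric dose of 25, 50 or 100 mg/kg in 10% DMSO/30% PEG-100/0.9% NaCl. Blood taken retro-orbitally at 5 min to 8 h. Plasma protein-precipitated with methanol plus internal standard, then HPLC-MS/MS on a C18 column. Noncompartmental analysis, n = 6.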

[2] = AUC (0 to infinity) in C57BL/6J mouse at 100 mg/kg/day, ig by HPLC-MS/MS analysis; assay type: ADME, organism-based; design: dose 100 mg/kg/day, route intragastric, time infinity; details: in vivo, po; in short: as §1
[3] = MRT (0 to 8 hrs) in C57BL/6J mouse at 100 mg/kg/day, ig by HPLC-MS/MS analysis; assay type: ADME, organism-based; details: in vivo, po
In short: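 Male C57BL/6J mice (6–8 weeks, ~20 g), fasted 12 h, given a single intragastric dose of 25, 50 or 100 mg/kg in 10% DMSO/30% PEG/0.9% NaCl. Retro-orbital blood at 5 min to 8 h; plasma protein-precipitated with methanol plus internal standard, assayed by LC-MS/MS; noncompartmental analysis. Mean ± SD, n = 6.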

[4] = AUC (0 to 8 hrs) in C57BL/6J mouse at 50 mg/kg/day, ig by HPLC-MS/MS analysis; assay type: ADME, organism-based; design: time < 8 hr, dose 50 mg/kg/day, route intragastric; details: in vivo, po; in short: as §1
[5] = Cmax in C57BL/6J mouse at 50 mg/kg/day, ig by HPLC-MS/MS analysis; assay type: ADME, organism-based; design: dose 50 mg/kg/day, route intragastric; details: in vivo, po; in short: as §1
[6] = Cmax in C57BL/6J mouse at 25 mg/kg/day, ig by HPLC-MS/MS analysis; assay type: ADME, organism-based; design: dose 25 mg/kg/day, route intragastric; details: in vivo, po; in short: as §1
[7] = Half life in C57BL/6J mouse at 25 mg/kg/day, ig by HPLC-MS/MS analysis; assay type: ADME, organism-based; details: in vivo, po; in short: as §1
[8] = Ratio of drug level in liver to plasma in C57BL/6J mouse at 100 mg/kg/day, ig qd for 7 days measured on day 7; assay type: ADME, organism-based; details: po
In short: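 C57BL/6J mice dosed intragastrically at 100 mg/kg once daily for 7 days; compound levels in liver and blood measured on day 7, n = 5.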

Mus musculus [9] = test: Effect on plasma AST level in apoE knockout mouse fed with western-type diet at 12.5 to 40 mg/kg/day, ig for 7 weeks; assay type: ADME, organism-based; details: in vivo, po, 1176 h
In short: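 ApoE KO mice on Western-type diet, dosed by gavage at 12.5 or 40 mg/kg/day for 7 weeks, n = 10. Blood collected at 20 weeks of age. Plasma SM measured by a previously reported method. ALT and AST read on an automated biochemical analyzer.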

Mus musculus [10] = test: Anti-atherosclerotic activity in apoE knockout mouse fed with western-type diet assessed as reduction in liver SMS activity at 12.5 mg/kg/day, ig for 7 weeks relative to control; assay type: functional; design: scale not given: the % may be the effect or the level left
In short: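 ApoE KO mice on Western-type diet, dosed by gavage at 12.5 or 40 mg/kg/day for 7 weeks, n = 10. Liver homogenized at 200 mg/ml in 50 mM Tris-HCl pH 7.4, 1 mM EDTA, 250 mM sucrose. C6-NBD-ceramide and DMPC added, incubated at 37 °C, quenched with ethanol. Product read by TLC or HPLC, relative to vehicle.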

Mus musculus [11] = test: Anti-atherosclerotic activity in apoE knockout mouse fed with western-type diet assessed as reduction in monocyte count at 12.5 mg/kg/day, ig for 7 weeks by flow cytometric analysis relative to control; assay type: functional; design: scale not given: the % may be the effect or the level left
In short: (§2)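 ApoE KO mice started at 8 weeks old on Western-type diet for 6 weeks. Then dosed by gavage daily with vehicle, 12.5 or 40 mg/kg for 7 weeks with the diet continued, 10 mice per group. Blood single-cell suspensions stained with antibodies in PBS and analysed by flow cytometry. Mean ± SD, n = 5.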

Mus musculus [12] = test: Anti-atherosclerotic activity in apoE knockout mouse fed with western-type diet assessed as reduction in monocyte count at 40 mg/kg/day, ig for 7 weeks by flow cytometric analysis relative to control; assay type: functional; design: scale not given: the % may be the effect or the level left; in short: as §2
Mus musculus [13] = test: Anti-atherosclerotic activity in apoE knockout mouse fed with western-type diet assessed as reduction in CD4+/CD8+ cell ratio at 12.5 mg/kg/day, ig for 7 weeks by flow cytometric analysis relative to control; assay type: functional; design: scale not given: the % may be the effect or the level left; in short: as §2
Mus musculus [14] = test: Anti-atherosclerotic activity in apoE knockout mouse fed with western-type diet assessed as reduction in CD11b+/CD11c+ dendritic cells at 12.5 mg/kg/day, ig for 7 weeks by flow cytometric analysis; assay type: functional, organism-based; in short: as §2
Mus musculus [15] = test: Anti-atherosclerotic activity in apoE knockout mouse fed with western-type diet assessed as reduction in CD11b+/Ly6C++/Ly6G+ dendritic cells at 12.5 mg/kg/day, ig for 7 weeks by flow cytometric analysis relative to control; assay type: functional; design: scale not given: the % may be the effect or the level left; in short: as §2
Mus musculus [16] = test: Anti-atherosclerotic activity in apoE knockout mouse fed with western-type diet assessed as reduction in CD11b+/Ly6C++/Ly6G+ dendritic cells at 40 mg/kg/day, ig for 7 weeks by flow cytometric analysis relative to control; assay type: functional; design: scale not given: the % may be the effect or the level left; in short: as §2
Mus musculus [17] = test: Anti-atherosclerotic activity in apoE knockout mouse fed with western-type diet assessed as reduction in lesions in proximal aorta at 12.5 mg/kg/day, ig for 7 weeks by hematoxylin and eosin staining-based assay relative to control; assay type: functional; design: scale not given: the % may be the effect or the level left
In short: (§3)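 ApoE KO mice fed Western-type diet, then given 12.5 or 40 mg/kg/day by gavage in 30% PEG-400/10% DMSO/0.9% NaCl for 7 weeks. Aortic root: H&E-stained 4 µm sections, mean lesion area from 6 sections per animal. Whole aorta: en face Oil Red O staining, percentage of area stained. Compared with vehicle, n = 10.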

Mus musculus [18] = test: Anti-atherosclerotic activity in apoE knockout mouse fed with western-type diet assessed as reduction in lesions in proximal aorta at 40 mg/kg/day, ig for 7 weeks by hematoxylin and eosin staining-based assay relative to control; assay type: functional; design: scale not given: the % may be the effect or the level left; in short: as §3
[19] = target: T1, Phosphatidylcholine:ceramide cholinephosphotransferase 2 (Mus musculus) (UniProt Q9D4B1); test: Inhibition of SMS2 in C57BL/6J mouse bone marrow derived macrophages after 17 hrs
T1 sequence (whole entry): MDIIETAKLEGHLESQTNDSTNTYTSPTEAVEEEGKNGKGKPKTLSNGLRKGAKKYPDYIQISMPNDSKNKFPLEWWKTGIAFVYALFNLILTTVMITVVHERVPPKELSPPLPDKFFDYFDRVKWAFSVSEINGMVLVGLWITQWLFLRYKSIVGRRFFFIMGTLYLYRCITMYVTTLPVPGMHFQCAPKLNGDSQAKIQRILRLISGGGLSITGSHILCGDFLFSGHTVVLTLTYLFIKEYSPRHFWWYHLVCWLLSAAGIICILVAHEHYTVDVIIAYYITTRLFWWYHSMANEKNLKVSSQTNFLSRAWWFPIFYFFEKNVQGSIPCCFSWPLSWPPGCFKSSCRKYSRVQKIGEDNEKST

AUC/dose [1]: 0.13 µg·h/mL | AUC(0-inf) [2]: 14500 ng·h/mL | MRT [3]: 1.66 h | AUC at 8 h [4]: 6260 ng·h/mL | Cmax [5]: 6120 ng/mL | Cmax [6]: 2530 ng/mL | half-life [7]: 3.22 h | Kp at 168 h [8]: 5 | inhibition [19]: Dose-dependent effect
SMILES: CCc1ccccc1COc1ccccc1C(=O)Nc1cccnc1
Activity (Mus musculus [9]): Non-Toxic | Activity (Mus musculus [10]): 35% | Activity (Mus musculus [11]): 51% | Activity (Mus musculus [12]): 50% | Activity (Mus musculus [13]): 34% | Activity (Mus musculus [14]): inactive | Activity (Mus musculus [15]): 16% | Activity (Mus musculus [16]): 43% | Activity (Mus musculus [17]): 38% | Activity (Mus musculus [18]): 50%
